Bioassay records from PubChem.
This is a sample that favours compounds with a hit; in the whole collection about 9.6% have one here.
BaF3 tox: reduces parental Ba/F3 cell viability, JAK2V617F counter-screen | CellTiter-Glo ATP luminescence | inhibition, % at 5.6 µM | 220,000 compounds, 1.1% hits;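 active = inhibition above a per-campaign cutoff, the mean inhibition of all tested compounds plus 3 SD, cut at about 27% in these data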;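 note: 0% = DMSO wells and 100% = JAK Inhibitor I control wells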
Ba/F3 V617F tox: reduce viability of Ba/F3 cells dependent on JAK2V617F; Ba/F3 EpoR-JAK2V617F viability, ATP luminescence; inhibition, % at 5.6 µM; 220,000 compounds, 1.1% hits;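 active = inhibition above the campaign mean plus 3 SD over all tested compounds, cut at about 24% in these data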;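 note: cytokine-independent growth of Ba/F3 cells driven by EpoR plus mutant JAK2; 0% = DMSO-treated cells and 100% = JAK inhibitor I control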
Lmaj promast: Leishmania major promastigote growth inhibition; AID 1063; inhibition, % at 10 µM; Leishmania major promastigotes, resazurin fluorescence viability; 200,000 compounds, 9% hits; in the data active = inhibition above about 50%;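 note: promastigotes grown with compound for 44 hours at 28 °C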
MT stabilize HCS: microtubule stabilizers in HeLa cells | HeLa tubulin immunostaining HCS, 24 h; share of cells brighter than vehicle mean+2SD | 200,000 compounds, 0.83% hits | % tubulin-high responders, % at 10 µM;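 active = plate Z-score above 3 for both tubulin-high and condensed-nucleus cell shares, with cell loss under 80%, at 10 µM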;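 note: anti alpha tubulin signal scored within the nucleus-defined area of each cell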
b-catenin transl: modulators of beta-catenin nuclear translocation. HeLa beta-catenin nuclear translocation, immunofluorescence imaging. nuclear translocation activity, % at 5 µM. 190,000 compounds, 0.3% hits;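 active = nuclear translocation activity above 50% at 5 µM, with a well cell count of 50 or more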;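 note: per-cell ratio of nuclear to cytoplasmic median beta-catenin stain intensity; plate controls were DMSO negative control for no effect and GSK-3 inhibitor IX positive control for full effect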
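System: HeLa cells, endogenous beta-catenin; compound dosing: 5 µM primary single dose, 0.1% DMSO, 0.02–20 µM confirmation series; incubation: 24 h compound exposure at 37°C, 5% CO2; signal: beta-catenin immunofluorescence imaging with DAPI; evaluation: % activation, nuclear-to-cytoplasmic median beta-catenin signal ratio per cell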
APP transl inh: APP translation inhibition | SH-SY5Y APP 5'UTR-luciferase reporter, luminescence | inhibition, % at 2 µM | 190,000 compounds, 0.82% hits | AID 1285;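 active = inhibition above a set limit, derived from the sample mean plus 3 SD, cut at about 45% in these data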
* hit, by the source's call.

Results for CN(C)CCNC(=S)Nc1ccc(F)c(F)c1F ?
BaF3 tox: 5; Ba/F3 V617F tox: -3; Lmaj promast: 4; MT stabilize HCS: 4; b-catenin transl: -2; APP transl inh: 6

What do the screens show for `CC1CCCCN1c1nc2nonc2nc1N1CCCCC1C` (centres undefined)?
BaF3 tox: 5; Ba/F3 V617F tox: -5; Lmaj promast: 19; MT stabilize HCS: 4; APP transl inh: 0

How did COc1ccc(CNC(=O)NC2CCCCC2)cc1 do in these assays?
BaF3 tox: 1; Ba/F3 V617F tox: -3; Lmaj promast: 12; MT stabilize HCS: 3; b-catenin transl: -4; APP transl inh: -33

What do the screens show for `CCOC(=O)Nc1nc(-c2ccccc2)c(C(=O)c2ccccc2)s1`?
BaF3 tox: 80*; Ba/F3 V617F tox: 80*; Lmaj promast: 6; MT stabilize HCS: 14; APP transl inh: 94*

What do the screens show for `CCOCCCN(Cc1cc2cc(C)cc(C)c2[nH]c1=O)C(=O)N(CC)CC`?
BaF3 tox: 5; Ba/F3 V617F tox: -1; Lmaj promast: 58*; MT stabilize HCS: 2; b-catenin transl: 1; APP transl inh: 1

Results for CCOc1ccc(-c2nc[nH]c2[N+](=O)[O-])cc1 ?
BaF3 tox: -1; Ba/F3 V617F tox: -4; Lmaj promast: -7; MT stabilize HCS: 2; b-catenin transl: -2; APP transl inh: -1

Results for COc1ccccc1/C=N/NC(=O)CNC(=O)c1ccc(S(=O)(=O)N2CCCC2)cc1 ?
BaF3 tox: 0; Ba/F3 V617F tox: -2; Lmaj promast: 37; MT stabilize HCS: 2; b-catenin transl: -3; APP transl inh: -17

What do the screens show for `CC(=O)Nc1ccc2nc(NC(=O)COc3ccccc3C)sc2c1`?
BaF3 tox: 4; Ba/F3 V617F tox: 0; Lmaj promast: 9; MT stabilize HCS: 4; b-catenin transl: 1; APP transl inh: -16

Results for CN1/C(=C\C(=O)c2ccco2)C(C)(C)c2ccccc21 ?
BaF3 tox: 65*; Ba/F3 V617F tox: 72*; Lmaj promast: 83*; MT stabilize HCS: 2; b-catenin transl: 0; APP transl inh: -8

Results for CC1(C)OC(=O)C(=CNC(Cc2c[nH]c3ccccc23)C(=O)O)C(=O)O1 (centres undefined) ?
BaF3 tox: 6; Ba/F3 V617F tox: 2; Lmaj promast: -2; MT stabilize HCS: 4; b-catenin transl: -1; APP transl inh: -10

What do the screens show for `Cc1c(C(=O)OC2CCCC2)[nH]c2c1C(=O)CC(c1ccco1)C2` (centres undefined)?
BaF3 tox: 81*; Ba/F3 V617F tox: 77*; Lmaj promast: 1; MT stabilize HCS: 10; b-catenin transl: 132*; APP transl inh: 94*

What do the screens show for `O=C(NC(=S)NNC(=O)c1cc2ccccc2cc1O)c1ccco1`?
BaF3 tox: 13; Ba/F3 V617F tox: 22; Lmaj promast: 76*; MT stabilize HCS: 2; b-catenin transl: -3; APP transl inh: -6

How did O=C(CNC(=O)c1ccccn1)N/N=C/c1ccc2c(c1)OCO2 do in these assays?
BaF3 tox: 4; Ba/F3 V617F tox: 1; Lmaj promast: 63*; MT stabilize HCS: 1; b-catenin transl: 0; APP transl inh: 4

How did COc1ccc(C(=O)C2CCCN(Cc3ccc(C#CCCO)cc3)C2)cc1F (centres undefined) do in these assays?
BaF3 tox: 3; Ba/F3 V617F tox: -3; Lmaj promast: 50*; MT stabilize HCS: 2; b-catenin transl: 1; APP transl inh: 1

How did Cn1c(N)c(C(=O)COC(=O)c2ccc3c(c2)C(=O)N(c2ccc(Cl)cc2)C3=O)c(=O)n(C)c1=O do in these assays?
BaF3 tox: 1; Ba/F3 V617F tox: 0; Lmaj promast: -5; MT stabilize HCS: 4; b-catenin transl: -2; APP transl inh: 3

What do the screens show for `CN(Cc1ccccc1)C(=O)c1nc2ccccn2c1CN1CCC(N2CCOCC2)CC1`?
BaF3 tox: 1; Ba/F3 V617F tox: 2; b-catenin transl: 1

Results for Cc1ccccc1OCc1nc2ccccc2c(=O)n1/N=C/c1c[nH]c2ccccc12 ?
BaF3 tox: 7; Ba/F3 V617F tox: -1; Lmaj promast: 2; MT stabilize HCS: 5; b-catenin transl: -3; APP transl inh: -6

Results for CC(C)Nc1nc(NC(N)=S)nc(NC(C)C)n1 ?
BaF3 tox: 0; Ba/F3 V617F tox: -3; Lmaj promast: -1; MT stabilize HCS: 3; b-catenin transl: -7; APP transl inh: 6

How did CCOC(=O)N1CCC(NC2CCCCCCC2)CC1 do in these assays?
BaF3 tox: 2; Ba/F3 V617F tox: 0; Lmaj promast: 94*; MT stabilize HCS: 3; b-catenin transl: -2; APP transl inh: -3

Results for CCS(=O)(=O)N1CCN(S(=O)(=O)c2ccc(F)cc2)CC1 ?
BaF3 tox: 4; Ba/F3 V617F tox: -1; Lmaj promast: -4; MT stabilize HCS: 3; b-catenin transl: 0; APP transl inh: -22

How did Cc1ccc(NC(=S)N2CCN(c3ncccn3)CC2)c(C)c1 do in these assays?
BaF3 tox: 3; Ba/F3 V617F tox: -3; Lmaj promast: 1; MT stabilize HCS: 2; b-catenin transl: 2; APP transl inh: -1

What do the screens show for `CN(C)CC1CCCCC1OC(=O)c1ccc(Br)cc1` (centres undefined)?
BaF3 tox: 4; Ba/F3 V617F tox: 0; Lmaj promast: 74*; MT stabilize HCS: 3; b-catenin transl: 0; APP transl inh: 11

Results for C/C(=N\NC(=O)c1cccc(C)c1)c1cccc(NC(=O)c2ccco2)c1 ?
BaF3 tox: 4; Ba/F3 V617F tox: 3; Lmaj promast: 83*; MT stabilize HCS: 3; b-catenin transl: -1; APP transl inh: -3

What do the screens show for `Nn1c(SCC(=O)NC(=O)NCc2ccco2)nnc1-c1ccc(OC(F)F)cc1`?
BaF3 tox: 1; Ba/F3 V617F tox: -3; Lmaj promast: -2; MT stabilize HCS: 2; b-catenin transl: -2; APP transl inh: -8

Results for O=C(/C=C/c1ccco1)NC(=S)Nc1cccc(-c2nc3ccccc3s2)c1 ?
BaF3 tox: 5; Ba/F3 V617F tox: 3; Lmaj promast: 7; MT stabilize HCS: 39*; APP transl inh: -7

What do the screens show for `CC1=C(C(=O)N2CCOCC2)C(c2c(F)cccc2F)NC(=O)N1` (centres undefined)?
BaF3 tox: 11; Ba/F3 V617F tox: 5; Lmaj promast: 4; MT stabilize HCS: 1; b-catenin transl: 0; APP transl inh: -14
